Consider eight compounds from article PMC7239729 (Pharmacology, biochemistry, and behavior, 2020).

For one data set, the system named is hCB1 receptors. The settings on record: ref Wouters et al., 2019; cited from earlier work.
In data set [1] the target is T1, hCB2 receptor (Homo sapiens, UniProt P34972). Nature of the data set: agonist-stimulated [35S]GTPγS binding, hCB2 HEK293 membranes. The data set is classed as biochemical. Conditions: for CP55,940 more potent than the compound: hCB2, [35S]GTPγS; for CP55,940 greater efficacy than the compound: hCB2, [35S]GTPγS Emax. (In general: GTPγS is a poorly hydrolysed GTP analogue; its binding reports G protein activation.)
T1 sequence (P34972 whole entry): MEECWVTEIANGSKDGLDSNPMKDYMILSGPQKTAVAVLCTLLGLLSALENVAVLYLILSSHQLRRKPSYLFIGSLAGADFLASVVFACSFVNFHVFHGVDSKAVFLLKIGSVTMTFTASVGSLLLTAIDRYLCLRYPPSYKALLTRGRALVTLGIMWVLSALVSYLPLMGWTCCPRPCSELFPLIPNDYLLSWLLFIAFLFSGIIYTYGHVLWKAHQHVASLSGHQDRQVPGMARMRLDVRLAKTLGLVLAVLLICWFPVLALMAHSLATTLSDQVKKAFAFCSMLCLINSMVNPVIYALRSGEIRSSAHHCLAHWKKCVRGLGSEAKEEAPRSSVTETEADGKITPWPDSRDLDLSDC

For data set [2] the following is noted: same dosing procedure; ref Kevin et al., 2017b; cited from earlier work.
The subject of the next data set is male ICR mice. Nature of the data set: cannabinoid tetrad in mice. The data set is classed as in vivo, mouse.
Data set [3] has as its target T1, hCB2 receptor. Nature of the data set: inhibition of forskolin-stimulated cAMP production. Format: cell-based. The settings on record: for CP55,940 more potent than the compound: hCB2, cAMP. A general note: Cyclic AMP is a second messenger, typically raised through Gs and lowered through Gi signalling.
Data set [4] relates to mice trained to discriminate THC (5.6 mg/kg, i.p.) from vehicle. Nature of the data set: THC drug discrimination in mice. Format: in vivo, mouse. Conditions: for ED50: Mus musculus; for substitution for THC / effect on response rates compared to vehicle: i.p.; for substitution for THC: EG-018 10 – 100 mg/kg, full substitution ≥ 80% drug-aperture responding; for effect on response rates compared to vehicle: substitution tests.

Data set [5] can be described thus: human liver microsome incubation. The data set is classed as in vitro ADME. An outline of the steps: (§1)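 Pooled liver microsomes (rat: IGS Sprague-Dawley; human: pooled) at 1 mg protein/mL final with 1 mM NADPH in 50 mM potassium phosphate, pH 7.4, 3 mM MgCl2. Mix preincubated 5 min at 37 °C, then test compound added to 1 μM. Triplicate incubations at 37 °C. Samples at 0, 5, 10, 30 and 60 min quenched in acetonitrile, then extracted with acetonitrile (3:1) and analysed by LC-MS/MS.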

Data set [6] has as its target human CB1 (hCB1) receptor (Homo sapiens, UniProt P21554). Format: binding. Conditions: at both receptors (hCB1 and hCB2).
The target in data set [7] is T2, hCB1 receptor (Homo sapiens, UniProt P21554). Nature of the data set: cell-based. The data set is classed as cell-based.
T2 sequence (P21554 whole entry): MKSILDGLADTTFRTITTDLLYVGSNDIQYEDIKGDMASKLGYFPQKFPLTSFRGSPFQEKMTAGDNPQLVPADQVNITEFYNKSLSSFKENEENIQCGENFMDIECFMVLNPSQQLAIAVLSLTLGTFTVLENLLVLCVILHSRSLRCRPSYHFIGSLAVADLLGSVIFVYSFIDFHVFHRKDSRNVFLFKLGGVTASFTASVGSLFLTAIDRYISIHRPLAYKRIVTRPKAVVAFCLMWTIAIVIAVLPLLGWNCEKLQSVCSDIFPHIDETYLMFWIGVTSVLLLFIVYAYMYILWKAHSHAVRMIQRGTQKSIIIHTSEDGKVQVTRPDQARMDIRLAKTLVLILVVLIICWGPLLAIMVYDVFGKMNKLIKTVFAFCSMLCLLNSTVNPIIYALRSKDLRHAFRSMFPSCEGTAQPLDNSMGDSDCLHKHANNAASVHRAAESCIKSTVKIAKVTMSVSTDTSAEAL
Data set [8] addresses T2, hCB1 receptor. Nature of the data set: biochemical. Format: biochemical.
Data set [9] can be described thus: rat liver microsome incubation. Format: in vitro ADME. An outline of the steps:
as §1
(Liver microsomes are vesicles of endoplasmic reticulum, rich in cytochrome P450 enzymes.)

The nature of data set [10]: metabolite analysis in mouse urine. Format: in vivo. Conditions: mice, 30 mg/kg i.p., pooled 24 h urine, LC-MS.
For data set [11], the target named is human CB2 (hCB2) receptor (Homo sapiens, UniProt P34972). Nature of the data set: [3H]CP55,940 competition binding, hCB2 HEK293 membranes.
human CB2 (hCB2) receptor, sequence (P34972 whole entry): as the sequence (P34972 whole entry) above
Data set [12] can be described thus: rat plasma pharmacokinetics. The data set is classed as in vivo. Summed up: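 Four 49-day-old male Long-Evans rats with jugular vein catheters, housed singly in metabolite cages. Test compound given i.p. at 3 mg/kg (3 mg/mL in 7.8% polysorbate 80/92.2% saline). Blood drawn 0.25 h before dosing and 0.25, 0.5, 1, 2, 4, 8 and 24 h after, into chilled K3EDTA. Plasma separated at 4 °C, extracted with acetonitrile (3:1) and analysed by LC-MS/MS.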

For another data set, the system named is mice. Conditions: ref Wiley et al., 2015, cited from earlier work.
A further data set has as its target CB1. Conditions: read-out: affinity; ref Wiley et al., 2015; cited from earlier work.
The mark [13] stands for this setting: i.p., 30 min, THC 3, 10 or 56 mg/kg, EG-018 1-100 mg/kg.
The mark [14] stands for this setting: i.p., THC 3, 10 or 56 mg/kg, EG-018 1-100 mg/kg.
Setting [15] is: HEK293, read-out: % of CP55,940 Emax.
[16] abbreviates: human, pooled human liver microsomes, pH 7.4.
The mark [17] stands for this setting: Sprague-Dawley, rat, pooled rat liver microsomes, pH 7.4.
Where [18] appears, read: male, Long-Evans, rat, plasma, ip, 3 mg/kg.
Where [19] appears, read: rimonabant 3 mg/kg i.v. 10 min before EG-018 56 mg/kg i.v.

Several values for one entry are separate records, joined by “and”; a condition that tells them apart may be missing. Equal values may be shown once. Read-outs that look alike come from different tables or passages of the source.

human CB1 (hCB1) receptor, sequence (P21554 whole entry): as the sequence (P21554 whole entry) above

With `CCCCCCC(C)(C)c1ccc([C@@H]2C[C@H](O)CC[C@H]2CCCO)c(O)c1` [CP55,940, reference compound], the “greater potency for mini-Gαi over beta arrestin-2” value in the data set on hCB1 receptors is recorded as “four-fold shift in potency”.

Consider `CCCCC/C=C\C/C=C\C/C=C\C/C=C\CCCC(=O)NCCO` [anandamide], for which, on hCB2 receptor [1], the “CP55,940 more potent than the compound” value amounted to 200 fold and the “CP55,940 greater efficacy than the compound” value came out at 2.5 fold. Moreover, the maximal response (Emax) on hCB2 receptor [1] (read-out: Emax±SEM) worked out at 49.2 ± 2.25%.

On to `CCCCCn1nc(C(=O)Nc2cccc3ccccc23)c2ccccc21` [MN-18], for which the Tmax in [2] was about 2.5 h.

Take `CCCCCc1cc(O)c2c(c1)OC(C)(C)[C@@H]1CCC(C)=C[C@@H]21` [THC, delta-9-tetrahydrocannabinol]: in the data set with male ICR mice (setting [13]), the locomotor activity entry is “hypomotility”. Also, the “antinociception (tail-flick)” value with male ICR mice (setting [14]) is on record as “anti-nociception”. Also, the “catalepsy (ring immobility)” value with male ICR mice (setting [14]) is listed as “catalepsy”. Besides, the rectal temperature result with male ICR mice (setting [14]) is reported as “hypothermia”. Moreover, the Emax at hCB2 receptor [3] (setting [15]) was 45%; at hCB2 receptor [3] (HEK293, read-out: Emax±SEM), 27.3 ± 3.68%. In addition, at hCB2 receptor [3], the “CP55,940 more potent than the compound” value was 26 fold. In addition, the median effective dose (ED50) in data set [4] (ip, read-out: ED50, substitution for THC) was found to be 2.2 mg/kg; in data set [4] (ip, read-out: ED50 of THC after EG-018 pretreatment), 1.2 mg/kg; in [4] (read-out: ED50 of THC after vehicle pretreatment), 1.5 mg/kg. Also, in data set [4], the “substitution for THC” value is listed as “fully substituted for itself”. The “effect on response rates compared to vehicle” value in data set [4] is “Neither THC nor EG-018 significantly affected response rates”.

Take `CCCCCn1cc(C(=O)Nc2cccc3ccccc23)c2ccccc21` [NNEI]: in data set [2], the Tmax entry is listed as “approximately 0.5 hours”.

For the compound `CCCCCn1c2ccccc2c2cc(C(=O)c3cccc4ccccc34)ccc21` [EG-018, Naphthalen-1-yl(9-pentyl-9H-carbazol-3-yl)methanone], the “antinociception (tail-flick)” value with male ICR mice (56 mg/kg i.v.) is listed as “did not significantly elicit antinociceptive behavior”; with male ICR mice (setting [14]), “did not produce significant effects in any of the four assays”. Moreover, the “catalepsy (ring immobility)” value with male ICR mice (56 mg/kg i.v.) was “catalepsy”; with male ICR mice (setting [14]) it was “did not produce significant effects in any of the four assays”. The rectal temperature result in the data set on male ICR mice (56 mg/kg i.v.) is on record as “hypothermia”; in the data set with male ICR mice (setting [14]) it was “did not produce significant effects in any of the four assays”. Also, the locomotor activity result with male ICR mice (56 mg/kg i.v., 5 min) was “hypomotility”; with male ICR mice (setting [13]), “did not produce significant effects in any of the four assays”. The EC50 came to 11.3 nM at hCB2 receptor [1] and 182 nM at hCB2 receptor [3]. For the same compound, the “CP55,940 more potent than the compound” value on hCB2 receptor [1] was found to be 12 fold; at hCB1 receptor [7] (hCB1, cAMP), 53 fold; at hCB2 receptor [3], 114 fold. Moreover, the “CP55,940 greater efficacy than the compound” value at hCB2 receptor [1] was found to be 2.5 fold; at hCB1 receptor [8] (hCB1, [35S]GTPγS Emax), 3.5 fold. The maximal response (Emax) on hCB2 receptor [1] (read-out: % of CP55,940 Emax) came to 40%; at hCB2 receptor [1] (read-out: Emax±SEM) it was 46.2 ± 2.72%; at hCB1 receptor [7] (setting [15]) it was 73%; at hCB1 receptor [7] (HEK293, read-out: Emax±SEM), 32.9 ± 2.27%; on hCB1 receptor [8] (read-out: % of CP55,940 Emax) it was 28%; on hCB1 receptor [8] (read-out: Emax±SEM) it was 73.9 ± 9.12%. For the same compound, the maximum response (Emax) on hCB2 receptor [3] (setting [15]) was found to be 48%; at hCB2 receptor [3] (HEK293, read-out: Emax±SEM), 28.1 ± 6.14%. The “CLH (mL/min/kg body wt.)” value in [5] (human liver microsomes, estimated hepatic clearance) is on record as 19.03 mL/min/kg body wt; in data set [9] (rat liver microsomes, estimated hepatic clearance), 46.39 mL/min/kg body wt. The “CLint (mL/min/kg body wt.)” value in data set [5] (human liver microsomes, estimated intrinsic clearance) was 393.09 mL/min/kg body wt; in [9] (rat liver microsomes, estimated intrinsic clearance) it was 290.77 mL/min/kg body wt. Moreover, the ER in data set [5] (human liver microsomes, extraction ratio) stood at 0.95; in data set [9] (rat liver microsomes, extraction ratio), 0.84. Besides, the half-life at 1 μM in [5] (setting [16]) came out at 2.04 min; in data set [9] (setting [17]) it was 4.29 min. Also, the microsomal CLint at 1 μM in [5] (setting [16]) was found to be 340 µL/min/mg; in data set [9] (setting [17]), 160 µL/min/mg. For the same compound, the “lower affinity than CP55,940” value in data set [6] is 10- to 40 fold. At hCB1 receptor [8] (hCB1, [35S]GTPγS), the “less potent than CP55,940” value is listed as “approximately 90 fold”. In addition, the “less efficacy than THC” value on hCB1 receptor [8] (hCB1, [35S]GTPγS Emax) is given as “approximately 2 fold”. Moreover, the “activity in [35S]GTPγS binding” value on hCB1 receptor [8] (initial studies, ligands not pre-equilibrated prior to addition of [35S]GTPγS (data not shown)) was “appeared to be inactive”. Further, in the data set with hCB1 receptors, the “greater potency for mini-Gαi over beta arrestin-2” value is 26 fold. In addition, the “parent compound or metabolites in urine” value in data set [10] is listed as “No intact parent compound or metabolites were identified”. Moreover, the “substitution for THC” value in data set [4] is recorded as “did not substitute for THC at any dose”. Moreover, in data set [4], the “effect on response rates compared to vehicle” value is recorded as “Neither THC nor EG-018 significantly affected response rates”. Moreover, in [11] (Ki (nM), hCB2, HEK293 membranes, [3H]CP55,940), the Ki was 8 nM and 7.76 nM. Also, in [11] (Ki ratio hCB1/hCB2), the “greater affinity for hCB2 over hCB1” value is reported as “approximately 3 fold”. In addition, the AUC(0-inf) in [12] (setting [18]) stood at 168 ng·h/mL. For the same compound, the AUC(0-t) in data set [12] (setting [18]) turned out to be 154 ng·h/mL. The compound further displayed a Cmax in data set [12] (setting [18]) of 26 ng/mL. In addition, the time of peak concentration (Tmax) in data set [12] (setting [18]) came out at 2 h. The half-life in data set [12] (male, Long-Evans, rat, plasma, ip, 3 mg/kg, Half life (h), rat plasma, 3 mg/kg i.p.) is 150 min. Also, the “CL/F (mL/min/kg body wt.)” value in data set [12] (rat plasma, 3 mg/kg i.p., observed apparent clearance) was determined as 520.93 mL/min/kg body wt. Moreover, in data set [12] (rat plasma, 3 mg/kg i.p., 3 mg/kg), the “Half life” value amounted to 2.53 h.

Turning to `Cc1c(C(=O)NN2CCCCC2)nn(-c2ccc(Cl)cc2Cl)c1-c1ccc(Cl)cc1` [rimonabant, reference compound], in the data set with male ICR mice (setting [19]), the “antagonism of EG-018-induced catalepsy” value is “attenuated catalepsy”, the “antagonism of EG-018-induced hypomotility” value is recorded as “did not significantly reduce” and the “antagonism of EG-018-induced hypothermia” value is “did not significantly reduce hypothermia”. For the same compound, in the data set on mice (rimonabant 3 mg/kg i.v. before FUBIMINA 56 mg/kg i.v.), the “antagonism of FUBIMINA tetrad effects” value was “reversed”.

Regarding `O=C(c1cccc2ccccc12)c1nc2ccccc2n1CCCCCF` [FUBIMINA], the tetrad effects result with mice (56 mg/kg i.v.) is reported as “produced marked tetrad effects in all four measures”; with mice (doses up to 100 mg/kg i.p.), “largely without effect”. Further, at CB1, the Ki was 296 nM.

By Emax is commonly meant the maximal effect, on the per cent scale that the assay sets. In general, Tmax refers to the time from dosing to the highest level. In general, ED50 refers to the midpoint of the dose-response relation. A word on the EC50: it is the concentration giving half of the maximal effect. A lower EC50 goes with a more potent agent. The half-life is the time needed for the level to fall by half in the phase considered. Low readings indicate fast loss, high ones slow loss. The microsomal CLint is the capacity of the preparation to metabolise the compound, expressed as a volume cleared per time. A lower microsomal CLint goes with slow turnover. The term AUC(0-inf) denotes the area under the concentration-time curve extrapolated to infinity. A higher AUC(0-inf) goes with high exposure. A word on the AUC(0-t): it is the area under the concentration-time curve up to a stated or last time point. Low values mean low exposure, high ones high exposure. A word on the Cmax: it is the maximum level reached in the sampled fluid or tissue.
